Source: ChEMBL document CHEMBL4765486, “Novel Nonsecosteroidal Vitamin D Receptor Modulator Combined with Gemcitabine Enhances Pancreatic Cancer Therapy through Remodeling of the Tumor Microenvironment” (J Med Chem, 2021)
Activity calls are given as the source filed them. Unless noted, the calls are words filed in the database; no cut-off is given here.

How the values were obtained:
LTC-14 [1] = assay: Inhibition of rat LTC-14 cells activation assessed as inhibition of PDGFB mRNA expression at 0.5 uM treated under conditioned media of DSL-6A/C1 cells for 24 hrs by q-PCR analysis; assay type: functional, cell-based
Method in brief: (§1)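 LTC-14 PSCs were exposed for 24 h to conditioned medium from rat DSL-6A/C1 cancer cells containing compound at 0.5 μM. Pdgfa, Pdgfb, Fgf2, Hgf and Periodin mRNA were quantified by RT-qPCR. Three repeats, mean ± SD versus CM alone.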

LTC-14 [2] = assay: Inhibition of rat LTC-14 cells activation assessed as inhibition of Hgf mRNA expression at 0.5 uM treated under conditioned media of DSL-6A/C1 cells for 24 hrs by q-PCR analysis; assay type: functional, cell-based; method in brief: as §1
DSL-6A/C1 [3] = assay: (§2) Potentiation of gemcitabine-induced antitumor activity against luciferase-tagged rat DSL-6A/C1 cells and GFP-tagged LTC-14 cells co-inoculated in orthotropic xenograft BALB/c nude mouse model of pancreatic cancer assessed as inhibition of collagen deposition at 500 ug/kg, ip administered once every 3 days for 12 days coadministered with gemcitabine at 100 mg/kg and measured after 3 days post last dose by Masson staining based assay; assay type: functional, organism-based; settings: dose 500.0 µg/kg, time 12.0 day
Method in brief: (§3)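 In the same orthotopic co-inoculation model, mice received gemcitabine 100 mg/kg ip every 3 days plus compound 500 μg/kg ip for 12 days. Animals were sacrificed 3 days after the last dose. Pancreatic tumour sections were stained with H&E for tissue structure and with Masson's trichrome for collagen deposition, imaged at ×100.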

Mus musculus = assay: Inhibition of GFP-tagged rat LTC-14 cells activation in BALB/c nude mouse xenografted along with luciferase-tagged DSL-6A/C1-Luc cells assessed as reduction in alpha-smooth muscle actin expression in tumor at 500 ug/kg, ip administered once every 3 days for 12 days coadministered with gemcitabine at 100 mg/kg by DAPI staining based laser confocal scanning microscopy; assay type: functional, organism-based; settings: dose 500.0 µg/kg, time 12.0 day
Method in brief: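 Tumours were taken from orthotopic co-inoculated nude mice given gemcitabine 100 mg/kg plus compound (500 μg/kg) or calcipotriol (60 μg/kg) ip for 12 days. Sections were fixed in 4% PFA, permeabilised with 0.5% Triton X-100 and blocked in 5% BSA. They were incubated with anti-α-SMA overnight at 4 °C, then an Alexa Fluor 594 secondary for 1 h at 37 °C, DAPI-counterstained and imaged by confocal microscopy.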

[4] = Cytotoxicity against rat LTC-14 cells assessed as reduction in cell proliferation incubated for 24 hrs by MTT assay; assay type: cell-based; settings: LTC-14, 24 h
LTC-14 [5] = assay: Inhibition of rat LTC-14 cells interaction with DSL-6A/C1 cells in conditioned media assessed as inhibition of PDGF-A protein expression at 0.5 uM measured after 24 hrs by Western blot analysis; assay type: functional, cell-based
Method in brief: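 LTC-14 cells were treated for 24 h with DSL-6A/C1 conditioned medium plus compound (0.5 μM). Proteins were separated on 10% SDS-PAGE, transferred to PVDF and probed with rabbit anti-PDGF-A or anti-POSTN, with β-actin as loading reference.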

[6] = Toxicity in orthotropic xenograft BALB/c nude mouse model of pancreatic cancer co-inoculated with rat DSL-6A/C1-Luc cells and LTC-14-GFP cells assessed as hypercalcemia at 500 ug/kg, ip administered once every 3 days for 12 days coadministered with gemcitabine at 100 mg/kg and measured after 3 days post last dose; assay type: organism-based; settings: in vivo, 0.5 mg/kg, 288 h, dose 500 µg/kg, time 12 day
Method in brief: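 Orthotopic DSL-6A/C1-luci/LTC-14-GFP nude mice received gemcitabine 100 mg/kg plus compound 500 μg/kg ip for 12 days. They were sacrificed 3 days after the final dose, and serum was collected for biochemical analysis to assess hypercalcemia.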

LTC-14 [7] = assay: Inhibition of rat LTC-14 cells activation assessed decrease in TGF-beta1 induced collagen 1 protein expression at 0.5 uM incubated for 24 hrs by Western blot analysis; assay type: functional, cell-based
Method in brief: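 LTC-14 cells were treated for 24 h with compound (0.5 μM) plus TGF-β1 (0.5 ng/mL in the text, 5 ng/mL in the methods). Lysates were run on 10% SDS-PAGE, transferred to PVDF and probed with rabbit anti-collagen I, with β-actin as reference. Bands were quantified by densitometry versus TGF-β1 alone.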

[8] = target: T1, Vitamin D3 receptor (Homo sapiens) (UniProt P11473); assay: Agonist activity at VDR (unknown origin) expressed in HEK293 cells co-transfected with pGL4.27-SPP3-Luc and CMV-hRXRalpha and pCMX-Renilla plasmids after 24 hrs by dual luciferase reporter gene assay; assay type: cell-based; settings: filed as agonist, dose 0.0001-1 µM
T1 sequence (whole entry): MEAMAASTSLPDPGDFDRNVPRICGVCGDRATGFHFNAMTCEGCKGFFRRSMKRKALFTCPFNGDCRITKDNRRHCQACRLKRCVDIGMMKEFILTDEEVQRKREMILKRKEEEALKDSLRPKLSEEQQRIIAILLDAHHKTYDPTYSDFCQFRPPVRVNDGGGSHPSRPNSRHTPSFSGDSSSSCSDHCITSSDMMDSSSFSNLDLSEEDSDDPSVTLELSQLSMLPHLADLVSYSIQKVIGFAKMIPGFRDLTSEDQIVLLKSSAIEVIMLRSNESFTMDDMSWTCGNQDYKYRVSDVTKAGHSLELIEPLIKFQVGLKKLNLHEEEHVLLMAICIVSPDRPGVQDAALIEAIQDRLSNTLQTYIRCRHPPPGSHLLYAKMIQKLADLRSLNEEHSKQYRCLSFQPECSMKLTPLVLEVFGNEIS
Method in brief: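 HEK293 cells in 48-well plates were transfected per well with 40 ng TK-Spp×3-LUC reporter, 20 ng pCMX-Renilla, 30 ng pENTER-CMV-hRXRα and 100 ng pCMX-VDR using Lipofectamine 2000. Compounds were added 8 h post-transfection, and dual-luciferase activity was read 24 h later. Firefly signal was normalised to Renilla. The experiment was run three times.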

LTC-14 [9] = assay: Inhibition of rat LTC-14 cell activation assessed decrease in TGF-beta1 induced Colla1 mRNA expression at 0.5 uM incubated for 24 hrs by q-PCR analysis; assay type: functional
Method in brief: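 Immortalized rat PSC line LTC-14, about 1×10^5 cells per well, was grown 24 h at 37 °C in 5% CO2. Cells then received compound (0.5 μM) plus TGF-β1 for 24 h; TGF-β1 is stated as 0.5 ng/mL in the text and 5 ng/mL in the methods. Col1a1 and Acta2 mRNA were measured by RT-qPCR. Mean ± SD versus TGF-β1 alone.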

Vitamin D3 receptor = target: T2, Vitamin D3 receptor (Homo sapiens, UniProt P11473); assay: Binding affinity to VDR (unknown origin) by fluorescence polarization assay
T2 sequence (P11473 whole entry): T1 sequence (whole entry)
Method in brief: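 Competitive VDR binding was measured by PolarScreen fluorescence polarization, in triplicate.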

LTC-14 [10] = assay: Inhibition of rat LTC-14 cells activation assessed as inhibition of Periodin-mRNA expression at 0.5 uM treated under conditioned media of DSL-6A/C1 cells for 24 hrs by q-PCR analysis; assay type: functional, cell-based; method in brief: as §1
DSL-6A/C1 [11] = assay: as §2, with “decrease in density” for “inhibition”, “tumor tissue” for “collagen deposition”, “hematoxylin and eosin” for “Masson”; assay type: functional, organism-based; settings: dose 500.0 µg/kg, time 12.0 day; method in brief: as §3
DSL-6A/C1 [12] = assay: Antiproliferative activity against rat DSL-6A/C1 cells assessed as reduction in cell viability at 0.5 uM treated with conditioned media of LTC-14 cells for 24 hrs by MTT assay; assay type: functional, cell-based
Method in brief: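 Rat pancreatic cancer DSL-6A/C1 cells were cultured in supernatant from LTC-14 PSCs (PSC-CM) with compound added at 0.5 μM for 24 h. Viability was then read by MTT: 4 h incubation with MTT (5 mg/mL stock), absorbance at 570 nm. Run in triplicate, compared with PSC-CM alone.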

In the case of `CCn1cc(C(CC)(CC)c2ccc(OCC(C)O)c(C)c2)cc1C(=O)NCCN1CCN(C)CC1` (centres undefined), the inhibition (LTC-14 [1]) is reported as “Active”, the inhibition (LTC-14 [2]) is reported as “Active” and the Activity (DSL-6A/C1 [3]) is reported as “Active”. The inhibition (Mus musculus) was “Active”, the IC50 [4] was > 10000 nM and the inhibition (LTC-14 [5]) was “Active”. For the same compound, the Activity [6] was “Non-Toxic”, the inhibition (LTC-14 [7]) was “Active” and the Activity [8] was “Dose-dependent effect”. For the same compound, the inhibition (LTC-14 [9]) was “Active”, the IC50 (Vitamin D3 receptor) was 57.2 nM and the inhibition (LTC-14 [10]) was “Active”. For the same compound, the Activity (DSL-6A/C1 [11]) was “Active” and the Activity (DSL-6A/C1 [12]) was “inactive”.
